Results gathered from unrelated publications.
Protocols differ between the studies behind these lines.
Target: Proto-oncogene tyrosine-protein kinase Src (SRC, Homo sapiens, UniProt P12931)

| Structure (SMILES) | effect on | technique | concentration | remaining binding |
| --- | --- | --- | --- | --- |
| COc1cnc(Nc2cccc(S(N)(=O)=O)c2)nc1N1CCN(c2ccccc2)CC1 | binding | competition with immobilised ligand | 1 µM | 100% |
| C[C@@H](c1ccc(-n2cnc3c(N)ncnc32)cc1)N1CCc2nn(C)c(Cc3ccccc3)c2C1=O | binding | competition with immobilised ligand | 0.1 µM | 98% |
| CN(C)c1ncc(F)c(-c2cnn3ncccc23)n1 | binding |  | 1 µM | 79% |
| Cc1c(NC(=O)c2cc(C(N)=O)nc3cc(F)ccc23)c(C(F)(F)F)nn1Cc1ccc(C#N)cc1 | cell-free assay | competition with immobilised ligand | 1 µM | 81% |
| N[C@@H]1CCN(c2nccc(-c3cnn4ncccc34)n2)C1 | binding |  | 1 µM | 100% |
| c1cncc(-c2cccc(Nc3nccc(NC4CCCCC4)n3)c2)c1 | binding | competition with immobilised ligand | 10 µM | 2.2% |
| O=C(c1ccc(Nc2nccc(-c3cc4ccccc4s3)n2)cc1)N1CCC(N2CCCC2)CC1 | binding | competition with immobilised ligand | 1 µM | 63% |
| COc1cc(-c2cn(C3CCc4ccccc4N(CC(F)(F)F)C3=O)nn2)ccc1-n1ccc(C)n1 (centres unmarked) | cell-free assay | competition with immobilised ligand | 1 µM | 100% |
| O=C(Nc1c[nH]nc1C(=O)NC1CCNCC1)c1cc(F)cc(F)c1 | binding | competition with immobilised ligand | 1 µM | 100% |
| Nc1c(C(=O)NCc2ccc(C(=O)NCCCC3CCCCC3)cc2)cnn1-c1ccccc1 | cell-free assay | competition with immobilised ligand | 0.1 µM | 100% |
| CC1CCCN1c1nccc(-c2cnn3ncccc23)n1 (centres unmarked) | binding |  | 1 µM | 100% |
| CN([C@@H]1CCc2c(CC(=O)O)c3cc(S(C)(=O)=O)ccc3n2C1)S(=O)(=O)c1ccc(F)cc1 | cell-free assay | competition with immobilised ligand | 1 µM | 96% |
| COc1ncc2cc3ccccc3nc2c1C#N | cell-free assay | competition with immobilised ligand | 5 µM | 88% |
| CN(c1nccc(-c2cnn3ncccc23)n1)C1CC1 | binding |  | 1 µM | 100% |
| CN(C)c1ncnc(-c2ccc3nc(Nc4cc(CN5CCN(C(=O)CC(F)(F)F)CC5)ccn4)[nH]c3c2)c1Cl | cell-free assay | competition with immobilised ligand | 1 µM | 100% |
| c1cnn2ncc(-c3ccnc(N4CCC45COC5)n3)c2c1 | binding |  | 1 µM | 100% |
| O=C(c1ccc(Nc2ncc(Cl)c(-c3cc4ccccc4s3)n2)cc1)N1CCC(N2CCCC2)CC1 | binding | competition with immobilised ligand | 1 µM | 62% |
